SMILES strings stand for the structures. The source made the active and inactive calls.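 Rule for the calls: active = fitted curve rises past 10% of the positive control signal at or below the top valid tested dose; inconclusive = flat fit between 30 and 70%, or an unreliable fit; inactive = the rest, including signal that falls instead.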

The values below come from PubChem BioAssay AID504360 (Broad Institute, 2011).

Tested on in one test: not listed separately
Nature of the test: apoptosis induction in tBid-primed mouse fibroblasts – cell-based, MEF A1-2A-tBid, luminescence, dry powder, set 3, orthogonal assay for A1 inhibitor project, dose response (AID 504360). The following applies: MEF A1-2A-tBid cells, caspase-3/7 luminescence, 3 h; at 35 µM (top of the series). The gist of the method: (§1)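 Material – mouse embryonic fibroblasts co-expressing A1 and tBid (A1-2A-tBid), primed · Quantity – 2500 cells per well · Medium – RPMI-1640, 10% FBS · Compound – 100 nL pinned compound · Incubation – 3 h 37 °C compound exposure, then 1 h room-temperature Caspase-Glo · Signal – luminescence from Caspase-Glo 3/7 DEVD-luciferin substrate, 1:1 in 50 mM HEPES · Read-out – Caspase-3/7 activity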
`COc1nc2ccccc2c(Cl)c1[N+](=O)[O-]`: the caspase activation is 1.9% (inactive). Same read-out and setting: then `C/C(=N\Nc1nc(N2CCCCC2)nc(N2CCCCC2)n1)c1ccc(F)cc1`, with -0.355% (inactive); and `Cc1ccc(Sc2c(Sc3ccc(C)cc3)c3ccccc3n(C)c2=O)cc1`, with 0.911% (inactive); and `CCn1c(=O)c(Sc2ccc(C)cc2)c(Sc2ccc(C)cc2)c2ccccc21`, with 5.31% (inactive). Still for that read-out and setting: then `COc1ccc(CCNc2nc(N3CCCC3)nc(N3CCCC3)n2)cc1OC`, with 3.4% (inactive); and `CCn1c(=O)c([N+](=O)[O-])c(Sc2ccc(C)cc2)c2ccccc21`, with 1.72% (inactive). The same measure, in the same setting: for `COc1c([N+](=O)[O-])c(=O)n(C)c2ccccc12` the value was 1.76% (inactive); for `O=c1[nH]c2ccccc2c(O)c1[N+](=O)[O-]`, 2.36% (inactive). With `Cn1c(=O)c(Sc2ccccn2)c(Sc2ccccn2)c2ccccc21`, the caspase activation is 3.1% (inactive). On the same count and under the same terms, then `Cc1ccc(Sc2c([N+](=O)[O-])c(=O)n(Cc3ccccc3)c3ccccc23)cc1`, with 3.46% (inactive); and `COc1nc2ccccc2c(Sc2ccc(C)cc2)c1[N+](=O)[O-]`, with 1.61% (inactive). With `Cc1ccc(Sc2c([N+](=O)[O-])c(=O)n(C)c3ccccc23)cc1`, the caspase activation was 10.3% (inactive). Consider `COc1ccc(CCNc2nc(N3CCOCC3)nc(N3CCOCC3)n2)cc1OC`, for which the caspase activation is 1.3% (inactive). On the same count and under the same terms, then `COc1ccc(N2CCN(c3nc(NCCc4ccc(OC)c(OC)c4)nc(N4CCOCC4)n3)CC2)cc1`, with -0.079% (inactive); and `O=C(COc1ccc(Cl)cc1Cl)NNc1nc(N2CCOCC2)nc(N2CCOCC2)n1`, with -1.25% (inactive). On the same count and under the same terms, then `COCCn1c(=O)c(Sc2ccc(C)cc2)c(Sc2ccc(C)cc2)c2ccccc21`, with 1.26% (inactive); and `Cc1ccc(Sc2c(Sc3ccc(C)cc3)c3ccccc3n(Cc3ccccc3)c2=O)cc1`, with 1.55% (inactive).

In a further test the test system is MEF A1-2A-tBid cells, caspase-3/7 luminescence, 3 h. The test is described as above.
Details: not given
The gist of the method:
as §1
In the case of `COCCn1c(=O)c([N+](=O)[O-])c(Cl)c2ccccc21`, the AC10 was 1470 nM. Same read-out and setting: then `Cn1c(=O)c([N+](=O)[O-])c(S(C)(=O)=O)c2ccccc21`, with 3280 nM.

For the compound `O=c1[nH]c2ccccc2c(Cl)c1[N+](=O)[O-]`, the AC10 is 2540 nM. Same read-out and setting: then `Cn1c(=O)c([N+](=O)[O-])c(Cl)c2ccccc21`, with 1880 nM; and `Cn1c(=O)c([N+](=O)[O-])c(Sc2ccccn2)c2ccccc21`, with 2950 nM.

In the case of `Cc1ccc(S(=O)(=O)c2c([N+](=O)[O-])c(=O)n(C)c3ccccc23)cc1`, the AC10 is 3190 nM. Still for that read-out and setting: then `O=c1c([N+](=O)[O-])c(Cl)c2ccccc2n1Cc1ccccc1`, with 12400 nM. Still for that read-out and setting: for `CC1(C)CCC(c2ccc(Cl)cc2)=C(CN2CCN(c3ccc(C(=O)NS(=O)(=O)c4ccc(N[C@H](CCN5CCOCC5)CSc5ccccc5)c(S(=O)(=O)C(F)(F)F)c4)cc3)CC2)C1` the value was 579 nM.

In the case of `COCCn1c(=O)c([N+](=O)[O-])c(Sc2ccc(C)cc2)c2ccccc21`, the AC10 was 16700 nM. Same read-out and setting: for `CCn1c(=O)c([N+](=O)[O-])c(Cl)c2ccccc21` the value was 1950 nM.
